Bioassay records deposited in PubChem BioAssay by Broad Institute.
FN deposit inh: fibronectin deposition inhibition | AH1F fibroblasts, Alexa488-fibronectin deposition fluorescence, overnight | inhibition, % at 12.6 µM | 350,000 tested, 0.086% active;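 active = mean inhibition across replicates of 30% or more, regardless of how many single replicates reach that level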;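 note: positive control wells lacked labelled fibronectin entirely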
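test system = AH1F fibroblasts assembling fluorescent fibronectin matrix | quantity = 10000 AH1F cells per well | buffer or medium = DMEM plus 2% serum, read in PBS | doses = single dose, pinned | incubation = 1 h cell attachment, overnight exposure to compound and label | detection = fluorescence at 485 nm excitation, 525 nm emission | read-out basis = inhibition from reduced deposited-fibronectin fluorescence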
SIRT5 block: blocks human SIRT5 desuccinylation of peptide | Q9NXA8 | 330,000 tested, 1.1% active | Purified SirT5, succinyl-peptide AMC, trypsin-coupled fluorescence | AID 652115 | inhibition, % at 15 µM; in the data active = inhibition above about 15%
Target sequence (Q9NXA8 whole entry, looked up): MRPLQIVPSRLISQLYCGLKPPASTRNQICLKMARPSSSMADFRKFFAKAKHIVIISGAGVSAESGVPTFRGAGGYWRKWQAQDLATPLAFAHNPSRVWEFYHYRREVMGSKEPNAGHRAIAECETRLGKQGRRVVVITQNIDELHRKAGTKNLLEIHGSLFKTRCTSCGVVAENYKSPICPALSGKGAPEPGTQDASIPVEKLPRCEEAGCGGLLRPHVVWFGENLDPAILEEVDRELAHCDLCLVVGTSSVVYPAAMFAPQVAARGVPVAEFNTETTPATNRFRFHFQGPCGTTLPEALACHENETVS
E-selectin induc: induces E-selectin expression in human endothelial cells; HUVEC E-selectin immunofluorescence imaging; normalized: neutral wells 0, TNF-alpha wells 100; activation, % at 7.58 µM; 260,000 tested, 0.37% active; AID 686992;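 active = mean E-selectin-positive cell signal at least 10% of the positive control, reached in at least 60% of replicates, without over 20% cell loss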
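System: HUVEC, human umbilical vein endothelial cells; quantity: 3,000 cells/well; buffer or medium: EGM-2 medium, gelatin-coated wells; dosing: single-point compound dose; detection: immunofluorescence imaging; evaluation: % PE-positive cells; benchmarks: TNF-alpha, DMSO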
rRNA inh HTS: selective bacterial rRNA inhibition in E. coli. E. coli WT GFP vs humanized-ribosome RFP mutants, fluorescence, 24 h; active compounds read low; DMSO median 0, no signal -100. GFP signal change (wild-type ribosome), % (test concentration not listed). 350,000 tested, 1.6% active;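 active = significant combined selectivity score with lowered wild-type GFP, culture density cut under 30%, mutant RFP and density less affected; inactive = any of these conditions unmet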
FGF22 binding-1: binders of recombinant human FGF22 by thermal shift; 340,000 tested, 1.5% active; SYPRO orange fluorescence; percent of sucrose octasulfate shift, DMSO zero; activity (Tm shift, normalised), % at 9.99 µM; Q9HCT0;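 active = mean Tm shift, scaled 0 neutral to 100 positive control, at about 1.3% or above, every replicate too, limit read from the data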
Target sequence (Q9HCT0 whole entry, looked up): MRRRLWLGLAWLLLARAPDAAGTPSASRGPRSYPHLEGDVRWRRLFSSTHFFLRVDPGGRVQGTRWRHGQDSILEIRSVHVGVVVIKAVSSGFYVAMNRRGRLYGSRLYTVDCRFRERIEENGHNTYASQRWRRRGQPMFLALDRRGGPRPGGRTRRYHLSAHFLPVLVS
Statin myotox sup: suppression of simvastatin myotoxicity; C2C12 myotubes + simvastatin, ATP luminescence, 48 h; scaled: DMSO 0, geranylgeraniol control 100; rescue of ATP level, % at 7.49 µM; 330,000 tested, 0.78% active;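 active = mean ATP rescue above about 67%, or every replicate alone reaching that limit, limit read from the data, passing the limit was not always enough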;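 note: myotubes were challenged with 10 µM simvastatin during compound exposure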
FGF22 binding-2: binders of human FGF22 by thermal shift; thermal shift activity, °C (ΔTm) at 38 µM; shares compounds with FGF22 binding-1; 1,000 tested, 2% active; recombinant FGF22 thermal shift, SYPRO orange fluorescence;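 active = fitted rise in melting shift crosses a set limit at or below the top valid dose tested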
SYPRO no-protein: compound-only SYPRO artifact for FGF22 binders. shares compounds with FGF22 binding-1. compound-only SYPRO orange thermal shift counter-screen, no protein. AC50, µM (doses to about 38 µM). 1,000 tested, 2% active. AID 743019;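 active = rising signal whose fitted curve reaches the 0.54 level within the top valid dose, showing a melting point, actives reach about 13 µM in these data; inactive = the rest, including activity in the opposite direction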; note: value is where the raw curve crosses a fixed level and not half-maximal
Starred values were filed as active, the others as inactive; i = inactive; · = no result shown; [ ] = another dose, or the depositor's remark. This is a sample that favours compounds with a hit; in the whole collection about 4% have one here.

SMILES	FN deposit inh	SIRT5 block	E-selectin induc	rRNA inh HTS	FGF22 binding-1	Statin myotox sup	FGF22 binding-2	SYPRO no-protein
Fc1ccc(CNC(=S)Nc2cccc(C(F)(F)F)c2)cc1	-12	·	·	·	·	·	·	·
CCCC(=O)Nc1ccc2c(c1)C(=O)N(C)C[C@@H](OC)[C@H](C)CN(CC1CCOCC1)[C@H](C)CO2	5	·	0	-3	·	2	·	·
O=C(NC(=S)Nc1nc(-c2cccc([N+](=O)[O-])c2)cs1)c1cc(Cl)ccc1Cl	10	-5	0	4	0	-4	·	·
Cc1noc(C)c1NC(=O)N[C@@H]1C=C[C@H](CC(=O)Nc2ccc(-c3ccccc3)cc2)O[C@@H]1CO	-12	-3	1	-8	1.9*	·	0.018[42 µM]	i
CC(C)NC(=O)N[C@H]1CC[C@@H](CC(=O)O)O[C@@H]1CO	-1	1	0	2	1.5*	5	0.097[42 µM]	i
COc1ccc(S(=O)(=O)Nc2ccc3c(c2)C(=O)N([C@@H](C)CO)C[C@H](C)[C@H](CN(C)S(=O)(=O)c2ccc(C)cc2)OCCCC[C@@H](C)O3)cc1	1	9	·	-1	0	·	·	·
COc1ccc(S(=O)(=O)N(C)C[C@@H]2Oc3c(NC(=O)c4ccc(-c5nccs5)cc4)cccc3C(=O)N([C@H](C)CO)C[C@@H]2C)cc1	10	-3	·	-3	0	·	·	·
C[C@@H]1CN([C@H](C)CO)S(=O)(=O)c2ccc(C#CC3CC3)cc2O[C@H]1CN(C)C(=O)c1ccncc1	·	7	0	-4	1.4*	5	0.024	i
Cc1ccc(-n2c(O)c(C=NC3CCS(=O)(=O)C3)c3ccccc3c2=O)cc1C (stereo not given)	·	-1	·	10	1.7*	6	0.035	i
CN(C)CCCNC(=O)C[C@@H]1C=C[C@@H](NS(=O)(=O)c2ccccc2)[C@H](CO)O1	·	-1	-1	2	0	6	·	·
O=C(C[C@@H]1C[C@@H]2c3cc(NS(=O)(=O)c4ccccc4)ccc3O[C@@H]2[C@@H](CO)O1)N1CCCCC1	-24	5	0	5	0	1	·	·
O=C(N/N=C/c1ccc[nH]1)c1cc2ccccc2cc1O	6	5	0	3	1.8*	-7	0.084	i
O=C(Nc1ccc(C(F)(F)F)cc1)N[C@H]1CC[C@H](CC(=O)N2CCCCC2)O[C@H]1CO	-7	-3	0	-6	0	6	·	·
CNC(=O)C[C@@H]1CC[C@@H]2[C@H](COc3ccc(NC(=O)Nc4c(C)noc4C)cc3C(=O)N2C)O1	-6	·	0	0	0	-6	·	·
CN(C)CCCNC(=O)[C@@H]1[C@@H](CO)[C@@H]2Cn3c(ccc(-c4cccc(F)c4)c3=O)[C@H]1N2	·	-39	2	4	·	·	·	·
COC(=O)Cc1n[nH]c(=O)c2ccccc12	·	1	·	20	12*	1	-0.025	i
C[C@H]1CN([C@@H](C)CO)S(=O)(=O)c2ccc(C#Cc3ccccc3F)cc2O[C@H]1CN(C)C(=O)Cc1cccnc1	3	11	0	-4	5.9*	34	0.09[42 µM]	i
CCCNC(=O)COCc1cc(-c2ccc3c(c2)OCO3)on1	7	4	0	4	29*	1	0.022	i
CO[C@H](CN(C)S(=O)(=O)c1ccccc1)[C@@H](C)CN(C(=O)Nc1ccccc1F)[C@H](C)CO	-12	0	0	-1	0	15	·	·
C[C@@H]1CN([C@@H](C)CO)C(=O)c2ccccc2-c2ccccc2CO[C@@H]1CN(C)S(=O)(=O)CC(F)(F)F	4	-3	-3	-3	0	0	·	·
